Measured values collected from several papers.
Protocols differ between the studies behind these lines.
Target: Carbonic anhydrase 2 (CA2, Homo sapiens, UniProt P00918)
Read-out: enzyme activity
Mode: inhibitor

SMILES	technique	pH	endpoint	value
NS(=O)(=O)c1nnc(NC(=O)CCCC2CCCCC2)s1	stopped-flow		Ki	0.0088 µM
OC1CCN(c2ccc(/C=N/NC(=S)NCc3ccccc3)cc2)CC1	absorbance		IC50	0.504 µM
Cc1cccc(CC(=O)Nc2nnc(S(N)(=O)=O)s2)c1	stopped-flow		Ki	0.0368 µM
CC[C@H]1OC(=O)[C@H](C)[C@@H](O[C@H]2C[C@@](C)(OC)[C@@H](O)[C@H](C)O2)[C@H](C)[C@@H](O[C@@H]2O[C@H](C)C[C@H](N(C)C)[C@H]2O)[C@](C)(O)C[C@@H](C)CN(C)[C@H](C)[C@@H](O)[C@]1(C)O	absorbance	pH 7.4	IC50	13 µM
OC1CCN(c2ccc(/C=N/NC(=S)Nc3ccc(Br)cc3)cc2)CC1	absorbance		IC50	0.332 µM
Cn1cnc([N+](=O)[O-])c1Sc1ncnc2nc[nH]c12	absorbance	pH 7.4	IC50	20.6 µM
Cc1ccc(CNC(=S)N/N=C/c2ccc(N3CCC(O)CC3)cc2)cc1	absorbance		IC50	0.698 µM
NS(=O)(=O)c1ccc(Nc2nc(-c3cc4cc(Br)ccc4oc3=O)cs2)c(Br)c1	absorbance		IC50	5.86 µM
NS(=O)(=O)c1cnc(NC(=O)CCc2ccccc2)s1	stopped-flow		Ki	0.0987 µM
CN(C/C=C/C#CC(C)(C)C)Cc1cccc2ccccc12	absorbance	pH 7.4	IC50	32.2 µM
COc1ccc2oc(=O)c(-c3csc(Nc4ccc(C(=O)O)cc4)n3)cc2c1	absorbance		IC50	4.61 µM
OC(Cn1cncn1)(Cn1cncn1)c1ccc(F)cc1F	absorbance	pH 7.4	IC50	12.5 µM
CC(C)CNC(=S)N/N=C/c1ccc(N2CCC(O)CC2)cc1	absorbance		IC50	0.695 µM
Cc1ccccc1C(=O)Nc1nnc(S(N)(=O)=O)s1	stopped-flow		Ki	0.0256 µM
O=C(O)COCCN1CCN(C(c2ccccc2)c2ccc(Cl)cc2)CC1 (stereo not drawn)	absorbance	pH 7.4	IC50	15.2 µM
